The source made the active and inactive calls. The rule behind the calls is not given here.
What was measured:
[1] = target: Free fatty acid receptor 1 (Rattus norvegicus, UniProt Q8K3T4); assay: Displacement of 3-[4-({2',6'-dimethyl-6-[(4-[3H])-phenylmethoxy]biphenyl-3-yl}methoxy)phenyl] propanoic acid from rat GPR40 receptor expressed in CHO cells after 90 mins by scintillation counting in presence of 0.2% BSA; assay type: cell-based
Procedure, shortened: (§1)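 Membranes from CHO lines stably expressing human or rat GPR40/FFA1, in Tris-HCl pH 7.5 with EDTA, protease inhibitors, 0.05% CHAPS and 0.2% fatty acid-free BSA. Tritiated ligand at 2 or 6 nmol/L with graded test compound, 90 min at room temperature. Filter harvest, scintillation counting. Nonspecific binding with 10 μmol/L unlabeled ligand. IC50 by nonlinear regression, Ki via Cheng–Prusoff with measured Kd. Averages of n = 2 or 3.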

[2] = target: T1, Free fatty acid receptor 1 (Homo sapiens, UniProt O14842); assay: Displacement of 3-[4-({2',6'-dimethyl-6-[(4-[3H])-phenylmethoxy]biphenyl-3-yl}methoxy)phenyl] propanoic acid from human GPR40 receptor expressed in CHO cells after 90 mins by scintillation counting in presence of 0.2% BSA; assay type: cell-based; procedure, shortened: as §1
[3] = Octanol-water partition coefficient, log D of the compound at pH 7.4 by reverse-phase liquid chromatography; assay type: physicochemical
[4] = target: T1, Free fatty acid receptor 1; assay: Agonist activity at human […] receptor expressed in CHO cells assessed as increase in intracellular calcium concentration after 90 secs by FLIPR assay in presence of 0.1% BSA; assay type: functional, cell-based
Procedure, shortened: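 CHO dhfr cells stably expressing human GPR40/FFA1 (NM_005303) plated and held overnight at 37 °C in 5% CO2. Loaded 60 min at 37 °C with Fluo 4-AM 2.5 μg/mL, probenecid 2.5 mmol/L and 0.1% fatty acid-free BSA. Compounds added over a concentration range, Ca2+ rise followed 90 s. Response scaled between vehicle (0%) and 10 μM γ-linolenic acid (100%).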

[5] = target: T1, Free fatty acid receptor 1; assay: Agonist activity at human […] receptor expressed in CHO cells assessed as increase in intracellular calcium concentration at 10 uM after 90 secs by FLIPR assay in presence of 0.1% BSA relative to control; assay type: functional, cell-based
Procedure, shortened: (§2)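 CHO dhfr cells stably expressing human GPR40/FFA1 (NM_005303) plated, incubated overnight at 37 °C in 5% CO2. Loaded 60 min at 37 °C with Fluo 4-AM (2.5 μg/mL), probenecid (2.5 mmol/L), 0.1% fatty acid-free BSA. Ca2+ rise monitored by FLIPR for 90 s after compound addition. Response expressed as % of 10 μM γ-linolenic acid response, vehicle-corrected.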

[6] = target: T1, Free fatty acid receptor 1; assay: Agonist activity at human […] receptor expressed in CHO cells assessed as increase in intracellular calcium concentration at 1 uM after 90 secs by FLIPR assay in presence of 0.1% BSA relative to control; assay type: functional, cell-based; procedure, shortened: as §2
[7] = system: Rattus norvegicus; assay: Antidiabetic activity in po dosed Wistar fatty rat assessed as increase in plasma insulin level administered as single dose 1 hr prior to glucose challenge measured after 120 mins by OGTT; assay type: functional; details: read-out: MED
Procedure, shortened: (§3)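 Female Wistar fatty rats aged 17−19 weeks, fasted overnight. Dosed orally in 0.5% methylcellulose (vehicle control), then given oral glucose 1 g/kg 1 h later. Tail-vein blood taken pre-dose, at 0, and at 10, 30, 60 and 120 min. Glucose by autoanalyzer, insulin by RIA. Glucose AUC0−120 min and incremental insulin AUC0−120 min calculated. n = 6, one-tailed Williams test versus vehicle.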

[8] = system: Rattus norvegicus; assay: Antidiabetic activity in Wistar fatty rat assessed as increase in plasma insulin level at 1 to 10 mg/kg, po administered as single dose 1 hr prior to glucose challenge measured after 120 mins by OGTT; assay type: functional, organism-based; procedure, shortened: as §3
[9] = system: Rattus norvegicus; assay: Antidiabetic activity in Wistar fatty rat assessed as decrease in plasma glucose level at 1 to 10 mg/kg, po administered as single dose 1 hr prior to glucose challenge measured after 120 mins by OGTT; assay type: functional, organism-based; procedure, shortened: as §3
[10] = system: Rattus norvegicus; assay: Antidiabetic activity in Wistar fatty rat assessed as decrease in plasma glucose level at 10 mg/kg, po administered as single dose 4 hrs prior to glucose challenge measured after 120 mins by OGTT; assay type: functional, organism-based; set-up: dose 10 mg/kg
Procedure, shortened: (§4)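 Female Wistar fatty rats aged 17−19 weeks, fasted overnight. Given compound orally (10 mg/kg) or vehicle (0.5% methylcellulose), with oral glucose 1 g/kg 4 h later. Tail-vein sampling pre-dose, at 0, and at 10–120 min. Glucose by autoanalyzer, insulin by RIA.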

[11] = system: Rattus norvegicus; assay: Antidiabetic activity in po dosed Wistar fatty rat assessed as decrease in plasma glucose level administered as single dose 1 hr prior to glucose challenge measured after 120 mins by OGTT; assay type: functional; details: read-out: MED; procedure, shortened: as §3
[12] = system: Rattus norvegicus; assay: Antidiabetic activity in Wistar fatty rat assessed as increase in plasma insulin level at 10 mg/kg, po administered as single dose 4 hrs prior to glucose challenge measured after 120 mins by OGTT; assay type: functional, organism-based; set-up: dose 10 mg/kg; procedure, shortened: as §4

Free fatty acid receptor 1 (Rattus norvegicus, UniProt Q8K3T4), sequence (Q8K3T4 whole entry): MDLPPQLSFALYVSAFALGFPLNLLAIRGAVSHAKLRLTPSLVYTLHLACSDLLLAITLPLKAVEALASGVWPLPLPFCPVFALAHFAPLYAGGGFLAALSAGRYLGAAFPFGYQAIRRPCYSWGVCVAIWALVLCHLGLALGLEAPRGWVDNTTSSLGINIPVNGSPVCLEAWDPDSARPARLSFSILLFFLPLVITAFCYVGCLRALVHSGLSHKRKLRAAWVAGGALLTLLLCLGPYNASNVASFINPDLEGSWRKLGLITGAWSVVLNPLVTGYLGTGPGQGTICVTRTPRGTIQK
T1 sequence (O14842 whole entry): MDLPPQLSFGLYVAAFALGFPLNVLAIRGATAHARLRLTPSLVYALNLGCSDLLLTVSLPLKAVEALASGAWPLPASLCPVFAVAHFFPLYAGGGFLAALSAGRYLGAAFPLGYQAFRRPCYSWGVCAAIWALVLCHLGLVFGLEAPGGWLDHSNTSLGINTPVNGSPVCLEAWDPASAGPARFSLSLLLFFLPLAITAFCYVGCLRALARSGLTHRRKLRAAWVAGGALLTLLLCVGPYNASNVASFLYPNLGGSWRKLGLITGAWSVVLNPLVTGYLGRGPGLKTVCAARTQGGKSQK

Compound | Ki [1] [µM] | Ki [2] [µM] | chromatographic logD [3] | EC50 [4] [µM] | also measured
Cc1cccc(C)c1-c1cccc(COc2ccc3c(n2)CCC3CC(=O)O)c1 (centres undefined) | > 10 | > 10 | 3.88 | 0.57 | –
CCOCCOc1cc(C)c(-c2cccc(COc3ccc4c(c3)CC(C(=O)O)C4)c2)c(C)c1 (centres undefined) | > 10 | > 10 | 4.11 | 0.96 | –
CCOCCOc1cc(C)c(-c2cccc(COc3ccc4c(c3)CC(=O)N4CC(=O)O)c2)c(C)c1 | > 10 | > 10 | 3.41 | – | Efficacy [5]: 59%; Efficacy [6]: 2%
Cc1cccc(C)c1-c1cccc(COc2ccc3c(c2)OCCC(C(=O)O)C3)c1 (centres undefined) | – | – | 4.05 | 0.07 | –
O=C(O)CC1COc2cc(OCc3cccc(-c4ccc5sccc5c4)c3)ccc21 (centres undefined) | > 10 | 0.57 | 3.97 | 0.18 | –
CCOCCOc1cc(C)c(-c2cccc(COc3ccc4c(c3)CC(CC(=O)O)C4)c2)c(C)c1 (centres undefined) | > 10 | 0.27 | 4.39 | 0.084 | –
Cc1cccc(C)c1-c1cccc(COc2ccc3c(CC(=O)O)coc3c2)c1 | – | – | 4.04 | 4.9 | –
CCOCCOc1cc(C)c(-c2cccc(COc3ccc4c(c3)OCC4CC(=O)O)c2)c(C)c1 (centres undefined) | 0.2 | – | 3.83 | – | minimal effective dose [7]: 10 mg/kg; Activity [8]: Active; Activity [9]: Active; Activity [10]: Active; minimal effective dose [11]: 10 mg/kg; Activity [12]: Active
Cc1cccc(C)c1-c1cccc(COc2ccc3c(c2)CC3CC(=O)O)c1 (centres undefined) | > 10 | 1.2 | 4.12 | 0.069 | –
CCOCCOc1cc(C)c(-c2cccc(COc3ccc4c(c3)CCC(CC(=O)O)C4)c2)c(C)c1 (centres undefined) | > 10 | 2.1 | 4.67 | 0.51 | –
CCOCCOc1cc(C)c(-c2cccc(COc3ccc4c(c3)CCC(C(=O)O)C4)c2)c(C)c1 (centres undefined) | > 10 | 0.28 | 4.33 | 0.14 | –
Cc1cccc(C)c1-c1cccc(COc2ccc3c(c2)CCCCC3CC(=O)O)c1 (centres undefined) | – | – | 5.02 | 0.94 | –
Cc1cccc(C)c1-c1cccc(COc2ccc3c(ccn3CC(=O)O)c2)c1 | > 10 | > 10 | 3.93 | – | Efficacy [5]: 101%; Efficacy [6]: 2%
CCOCCOc1cc(C)c(-c2cccc(COc3ccc4c(c3)COC4CC(=O)O)c2)c(C)c1 (centres undefined) | 0.067 | 0.39 | 3.61 | 0.091 | –

Now from value to compound, other results behind:

Ki [1] [µM] | Ki [2] [µM] | chromatographic logD [3] | EC50 [4] [µM] | Compound | also measured
1.6 | 0.057 | 4.15 | 0.029 | Cc1ccc(-c2cccc(COc3ccc4c(c3)OCC4CC(=O)O)c2)c(C)c1 (centres undefined) | –
0.47 | 0.041 | 4.33 | 0.021 | Cc1ccc2ccccc2c1-c1cccc(COc2ccc3c(c2)OCC3CC(=O)O)c1 (centres undefined) | –
0.13 | 0.036 | 4.47 | 0.033 | Cc1cc(C)c(-c2cccc(COc3ccc4c(c3)OCC4CC(=O)O)c2)c(C)c1 (centres undefined) | –
– | – | 4.4 | 0.033 | Cc1cccc(C)c1-c1cccc(COc2ccc3c(c2)CCC3CC(=O)O)c1 (centres undefined) | –
0.11 | 0.043 | 3.13 | 0.048 | CCOCCOc1cc(C)c(-c2cccc(CNc3ccc4c(c3)OCC4CC(=O)O)c2)c(C)c1 (centres undefined) | –
1.6 | 0.13 | 3.31 | 0.024 | COc1ccc(COc2ccc3c(c2)OCC3CC(=O)O)cc1-c1c(C)cccc1C (centres undefined) | –
> 10 | 0.29 | 3.99 | 0.039 | O=C(O)CC1COc2cc(OCc3cccc(-c4csc5ccccc45)c3)ccc21 (centres undefined) | –
– | – | 4.7 | 0.027 | Cc1cccc(C)c1-c1cccc(COc2ccc3c(c2)CCCC3CC(=O)O)c1 (centres undefined) | –
– | – | 3.88 | 0.027 | Cc1cccc(C)c1-c1cccc(COc2ccc3c(c2)OCC3CC(=O)O)c1 (centres undefined) | –
0.1 | 0.018 | 5.03 | 0.028 | Cc1cc(OCc2ccccc2)cc(C)c1-c1cccc(COc2ccc3c(c2)OCC3CC(=O)O)c1 (centres undefined) | –
0.17 | 0.0069 | 4.53 | 0.01 | Cc1cccc(C)c1-c1cc(COc2ccc3c(c2)OCC3CC(=O)O)ccc1OCc1ccccc1 (centres undefined) | –

Reference: ChEMBL document CHEMBL2021847, “Identification of fused-ring alkanoic acids with improved pharmacokinetic profiles that act as G protein-coupled receptor 40/free fatty acid receptor 1 agonists” (J Med Chem, 2012)
